Assay results published in ChEMBL document CHEMBL2016487, “Pyrazolopyrimidines as dual Akt/p70S6K inhibitors” (Bioorg Med Chem Lett, 2012).

Tests used:
A549 [1] = experiment: Anticancer activity against human A549 cell xenografted model at 50 mg/kg, po qd for 2 days every 4 days; format: functional; settings: read-out: TGI
[2] = Plasma concentration in mouse at 100 mg/kg after 1 hr; format: ADME, organism-based; set-up: dose 100 mg/kg
In short: (§1)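 Mouse plasma levels measured 1 and 4 h after a 100 mg/kg dose.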

PC-3 [3] = experiment: Inhibition of GSK3beta phosphorylation in human PC3 cells xenografted model at 100 mg/kg bid; format: functional
In short: (§2)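 PC-3 prostate carcinoma model; compound given at 100 mg/kg bid, five doses in total before phospho-S6, phospho-GSK3β and phospho-PRAS40 levels were measured.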

[4] = target: T1, Ribosomal protein S6 kinase beta-1 (Homo sapiens, UniProt P23443); experiment: Inhibition of p70S6K-mediated ribosomal protein S6 phosphorylation in human A549 cells after 3 hrs by chemiluminescence assay; format: cell-based
In short: (§3)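 A549 or PC-3 cells seeded at 7.5 × 10³ cells/well in DMEM with heat-inactivated 10% FBS, 1% penicillin–streptomycin, 1% non-essential amino acids, grown 48 h at 37 °C, 5% CO₂. Treated 3 h with compound at 1.2–300 nM, triplicate, 0.2% DMSO final. Fixed in 4% formaldehyde, blocked, probed with anti-phospho-S6 (Ser240/244) and anti-total-S6 overnight at 4 °C, chemiluminescent read-out.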

Rattus norvegicus [5] = experiment: Dose normalized AUC in rat at 2.5 mg/kg, po; format: ADME, organism-based; set-up: dose 2.5 mg/kg, route oral; settings: in vivo
[6] = Cmax in rat at 2.5 mg/kg, po; format: ADME, organism-based; set-up: dose 2.5 mg/kg, route oral; settings: in vivo
Rhesus monkey [7] = experiment: Dose normalized AUC in monkey at 3 mg/kg, iv; format: ADME, organism-based, Macaca mulatta; set-up: dose 3 mg/kg, route intravenous; settings: in vivo
[8] = target: T2, RAC-alpha serine/threonine-protein kinase (Homo sapiens, UniProt P31749); experiment: Inhibition of AKT1-mediated GSK3beta phosphorylation in human PC3 cells after 3 hrs by chemiluminescence assay; format: cell-based, PC-3
In short: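 PC-3 cells seeded at 7.5 × 10³ cells/well, grown 24 h, then serum-starved 24 h. Compound treatment 3 h in triplicate (0.2% DMSO final), followed by 100 ng/ml IGF1 for 30 min. Fixed and processed as a cell ELISA using anti-phospho-GSK3β (S9) and anti-total-GSK3β antibodies, chemiluminescent read-out.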

[9] = Cmax in dog at 3 mg/kg, po; format: ADME, organism-based, Canis lupus familiaris; set-up: dose 3 mg/kg, route oral; settings: in vivo
[10] = Plasma concentration in mouse at 100 mg/kg after 4 hrs; format: ADME, organism-based; set-up: dose 100 mg/kg; in short: as §1
[11] = Clearance in rat at 2.5 mg/kg; format: ADME, organism-based; set-up: dose 2.5 mg/kg; settings: in vivo
PC-3 [12] = experiment: Inhibition of ribosomal protein S6 phosphorylation in human PC3 cells xenografted model at 100 mg/kg bid; format: functional; in short: as §2
[13] = Volume of distribution in rat at 2.5 mg/kg; format: ADME, organism-based; set-up: dose 2.5 mg/kg; settings: in vivo
[14] = target: T2, RAC-alpha serine/threonine-protein kinase; experiment: Inhibition of AKT1 after 3 hrs by luciferase based chemiluminescence assay
[15] = Half life in rat at 2.5 mg/kg, iv; format: ADME, organism-based; set-up: dose 2.5 mg/kg, route intravenous; settings: in vivo
[16] = Oral bioavailability in dog at 3 mg/kg; format: ADME, organism-based, Canis lupus familiaris; settings: in vivo
Canis familiaris [17] = experiment: Dose normalized AUC in dog at 3 mg/kg, iv; format: ADME, organism-based, Canis lupus familiaris; set-up: dose 3 mg/kg, route intravenous; settings: in vivo
[18] = Half life in dog at 3 mg/kg, iv; format: ADME, organism-based, Canis lupus familiaris; set-up: dose 3 mg/kg, route intravenous; settings: in vivo
A549 [19] = experiment: Anticancer activity against human A549 cell xenografted model at 100 mg/kg, po qd for 2 days every 4 days; format: functional; settings: read-out: TGI
In short: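 A549 xenograft; oral dosing at 50 mg/kg qd, or 100 mg/kg qd for two days every 4 days; tumor growth inhibition determined.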

[20] = Cmax in monkey at 3 mg/kg, iv; format: ADME, organism-based, Macaca mulatta; set-up: dose 3 mg/kg, route intravenous; settings: rhesus monkey, in vivo
[21] = target: T1, Ribosomal protein S6 kinase beta-1; experiment: Inhibition of p70S6K-mediated ribosomal protein S6 phosphorylation in human PC3 cells after 3 hrs by chemiluminescence assay; format: cell-based, PC-3; in short: as §3
[22] = target: T1, Ribosomal protein S6 kinase beta-1; experiment: Inhibition of p70S6K after 3 hrs by luciferase based chemiluminescence assay
Rattus norvegicus [23] = experiment: Dose normalized AUC in rat at 2.5 mg/kg, iv; format: ADME, organism-based; set-up: dose 2.5 mg/kg, route intravenous; settings: in vivo
Rhesus monkey [24] = experiment: Dose normalized AUC in monkey at 3 mg/kg, po; format: ADME, organism-based, Macaca mulatta; set-up: dose 3 mg/kg, route oral; settings: in vivo
[25] = Volume of distribution in monkey at 3 mg/kg; format: ADME, organism-based, Macaca mulatta; set-up: dose 3 mg/kg; settings: rhesus monkey, in vivo
[26] = Half life in rat at 2.5 mg/kg, po; format: ADME, organism-based; set-up: dose 2.5 mg/kg, route oral; settings: in vivo
[27] = Half life in dog at 3 mg/kg, po; format: ADME, organism-based, Canis lupus familiaris; set-up: dose 3 mg/kg, route oral; settings: in vivo
[28] = Cmax in monkey at 3 mg/kg, po; format: ADME, organism-based, Macaca mulatta; set-up: dose 3 mg/kg, route oral; settings: rhesus monkey, in vivo
[29] = Half life in monkey at 3 mg/kg, iv; format: ADME, organism-based, Macaca mulatta; set-up: dose 3 mg/kg, route intravenous; settings: rhesus monkey, in vivo
[30] = Clearance in dog at 3 mg/kg; format: ADME, organism-based, Canis lupus familiaris; set-up: dose 3 mg/kg; settings: in vivo
PC-3 [31] = experiment: Anticancer activity against human PC3 prostate tumor cell xenografted model at 50 mg/kg, po qd for 15 days; format: functional; settings: PC-3, 360 h, read-out: TGI
In short: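 PC-3 xenograft efficacy study; oral dosing at 50 mg/kg qd for 15 days, tumor growth inhibition determined.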

[32] = Oral bioavailability in rat at 2.5 mg/kg; format: ADME, organism-based; settings: in vivo
PC-3 [33] = experiment: Inhibition of PRAS40 phosphorylation in human PC3 cells xenografted model at 100 mg/kg bid; format: functional; in short: as §2
[34] = Volume of distribution in dog at 3 mg/kg; format: ADME, organism-based, Canis lupus familiaris; set-up: dose 3 mg/kg; settings: in vivo
Canis familiaris [35] = experiment: Dose normalized AUC in dog at 3 mg/kg, po; format: ADME, organism-based, Canis lupus familiaris; set-up: dose 3 mg/kg, route oral; settings: in vivo
[36] = Cmax in rat at 2.5 mg/kg, iv; format: ADME, organism-based; set-up: dose 2.5 mg/kg, route intravenous; settings: in vivo
[37] = Oral bioavailability in monkey at 3 mg/kg; format: ADME, organism-based, Macaca mulatta; settings: rhesus monkey, in vivo
[38] = Cmax in dog at 3 mg/kg, iv; format: ADME, organism-based, Canis lupus familiaris; set-up: dose 3 mg/kg, route intravenous; settings: in vivo
[39] = Half life in monkey at 3 mg/kg, po; format: ADME, organism-based, Macaca mulatta; set-up: dose 3 mg/kg, route oral; settings: rhesus monkey, in vivo
[40] = Clearance in monkey at 3 mg/kg; format: ADME, organism-based, Macaca mulatta; set-up: dose 3 mg/kg; settings: rhesus monkey, in vivo

T1 sequence (P23443 whole entry): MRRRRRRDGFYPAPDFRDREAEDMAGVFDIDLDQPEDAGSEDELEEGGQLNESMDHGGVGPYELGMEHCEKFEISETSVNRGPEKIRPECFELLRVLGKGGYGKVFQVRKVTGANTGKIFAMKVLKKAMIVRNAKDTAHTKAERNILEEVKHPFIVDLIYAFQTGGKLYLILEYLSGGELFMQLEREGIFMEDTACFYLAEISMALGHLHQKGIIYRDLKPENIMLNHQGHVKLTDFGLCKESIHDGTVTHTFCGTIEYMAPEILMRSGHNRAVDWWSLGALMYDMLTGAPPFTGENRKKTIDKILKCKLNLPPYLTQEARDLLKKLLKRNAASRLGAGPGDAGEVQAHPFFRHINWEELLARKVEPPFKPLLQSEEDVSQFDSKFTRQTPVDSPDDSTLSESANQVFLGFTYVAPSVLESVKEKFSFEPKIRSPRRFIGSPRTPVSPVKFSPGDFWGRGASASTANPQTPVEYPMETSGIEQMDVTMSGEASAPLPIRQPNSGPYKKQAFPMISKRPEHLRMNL
T2 sequence (P31749 whole entry): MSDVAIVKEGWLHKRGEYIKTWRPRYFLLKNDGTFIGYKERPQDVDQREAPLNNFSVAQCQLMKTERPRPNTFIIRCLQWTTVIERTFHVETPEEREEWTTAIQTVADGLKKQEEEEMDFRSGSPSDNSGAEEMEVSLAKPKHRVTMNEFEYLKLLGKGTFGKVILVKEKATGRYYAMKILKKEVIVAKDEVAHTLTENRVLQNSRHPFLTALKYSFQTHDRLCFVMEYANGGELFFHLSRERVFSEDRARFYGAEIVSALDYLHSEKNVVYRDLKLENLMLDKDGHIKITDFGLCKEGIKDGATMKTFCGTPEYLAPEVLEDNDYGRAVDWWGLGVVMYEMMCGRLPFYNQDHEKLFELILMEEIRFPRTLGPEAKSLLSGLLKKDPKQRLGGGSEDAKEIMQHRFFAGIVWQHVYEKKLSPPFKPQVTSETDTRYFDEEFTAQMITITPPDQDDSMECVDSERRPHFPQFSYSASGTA

## Cc1c(NCCN2CCCC2)cc(C(=O)CCC(F)(F)F)cc1N1CCN(c2ncnc3[nH]nc(Br)c23)CC1 [XL-418]
A549 [1]
  inhibition in vivo at 50 mg/kg: 71%
[2]
  concentration at 1 h: 1.6 µM
PC-3 [3]
  inhibition in vivo at 100 mg/kg: 46%
[4]
  IC50: 0.03 µM
Rattus norvegicus [5]
  AUC/dose: 0.17 µM·kg·h/mg
[6]
  Cmax: 0.04 µM
Rhesus monkey [7]
  AUC/dose: 1.22 µM·kg·h/mg
[8]
  IC50: 0.194 µM
[9]
  Cmax: 0.1 µM
[10]
  concentration at 4 h: 3.1 µM
[11]
  clearance: 2.72 L/h/kg
PC-3 [12]
  inhibition in vivo at 100 mg/kg: 90%
[13]
  Vd: 12.9 L/kg
[14]
  IC50: 0.001 µM
[15]
  half-life: 3.5 h
[16]
  bioavailability: 58%
Canis familiaris [17]
  AUC/dose: 0.95 µM·kg·h/mg
[18]
  half-life: 7.5 h
A549 [19]
  inhibition in vivo at 100 mg/kg: 96%
[20]
  Cmax: 0.58 µM
[21]
  IC50: 0.055 µM
[22]
  IC50: 0.002 µM
Rattus norvegicus [23]
  AUC/dose: 0.64 µM·kg·h/mg
Rhesus monkey [24]
  AUC/dose: 0.94 µM·kg·h/mg
[25]
  Vd: 6.9 L/kg
[26]
  half-life: 7.9 h
[27]
  half-life: 10.4 h
[28]
  Cmax: 0.4 µM
[29]
  half-life: 6.1 h
[30]
  clearance: 1.56 L/h/kg
PC-3 [31]
  inhibition in vivo at 50 mg/kg: 52%
[32]
  bioavailability: 35%
PC-3 [33]
  inhibition in vivo at 100 mg/kg: 76%
[34]
  Vd: 17 L/kg
Canis familiaris [35]
  AUC/dose: 0.54 µM·kg·h/mg
[36]
  Cmax: 0.33 µM
[37]
  bioavailability: 77%
[38]
  Cmax: 0.21 µM
[39]
  half-life: 6.4 h
[40]
  clearance: 1.23 L/h/kg
